# Most compounds without a hit are left out; they make up all but 2.6% or so of the library.
# MDM2 E3 inh: blocks human Mdm2 ubiquitin ligase activity; signal enhancement, % at 5 µM; Q00987; actives 0.11% (n = 210,000); AID 1230; cell-based MDM2 ubiquitination luciferase reporter, 2 h; 0 = plate control, 100 = twice control, blank-subtracted;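 active = signal enhancement of 30% or more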;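 also: luminescence tracks abundance of the self-degrading MDM2-luciferase fusion protein; higher signal means inhibition of MDM2 E3 ligase activity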
# Target sequence (Q00987 whole entry, looked up, the tested form may be a part): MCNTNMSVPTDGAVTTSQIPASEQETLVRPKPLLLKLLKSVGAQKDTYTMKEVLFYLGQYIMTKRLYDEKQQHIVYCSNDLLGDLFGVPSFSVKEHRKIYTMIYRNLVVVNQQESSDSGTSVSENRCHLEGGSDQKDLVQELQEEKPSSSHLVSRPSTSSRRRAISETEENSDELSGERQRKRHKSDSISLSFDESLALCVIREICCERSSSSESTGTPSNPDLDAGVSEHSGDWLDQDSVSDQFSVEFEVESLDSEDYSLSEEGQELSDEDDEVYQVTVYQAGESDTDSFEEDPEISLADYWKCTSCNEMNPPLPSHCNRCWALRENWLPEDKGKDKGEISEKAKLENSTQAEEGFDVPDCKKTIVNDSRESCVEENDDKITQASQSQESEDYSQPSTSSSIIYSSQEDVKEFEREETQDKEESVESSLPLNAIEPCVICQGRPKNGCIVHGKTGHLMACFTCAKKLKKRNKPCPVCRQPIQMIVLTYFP
#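 system = mammalian cells stably expressing self-ubiquitinating, self-degrading MDM2 E3–luciferase fusion | quantity = 2000 cells per well seeded | incubation = 4 h cell settling then 2 h compound exposure, 37 °C | signal = SteadyLite luminescence, 15 min reagent step | benchmarks = plate control and blank wells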
# Rad51 HR inh: blocks human Rad51 in homologous recombination; AID 1385; hRad51 DNA strand exchange, fluorescence dequenching; Q06609; inhibition, % at 10 µM; actives 0.085% (n = 200,000);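 active = inhibition above 40% at the single screening dose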;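 also: 0% = DMSO control wells and 100% = blanks with heterologous ssDNA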
#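 Test system: preformed human Rad51 ssDNA filaments; also added: Donor/quencher-labelled 47-bp dsDNA substrate; doses: 10 µM final, single point; times: 37 °C 15-min filament assembly, 30-min compound preincubation, 15-min exchange; detection: FRET fluorescence dequenching, excitation 485 nm, emission 520 nm; read-out basis: Fluorescence-based percent inhibition, control- and blank-normalised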
# HSV augment: HSV replication enhancement; HSV replication augmentation in cells, fold increase; maximum fold increase; actives 0.005% (n = 220,000); AID 1956; in the data active = maximum fold increase above about 1.5; inconclusive = no clear call, values can overlap the other calls; tested in PC3 cells
# HSF1 activator: increases HSF-1 driven luciferase reporter signal. NIH3T3-HGL HSF-1 luciferase reporter, MG132, 8 h; 100% = twice DMSO control signal. activation, % at 9 µM. actives 1.7% (n = 300,000). AID 504408;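 active = mean replicate activation of at least 50% with a set share of replicates each reaching 50%; inconclusive = only one of those two conditions met; inactive = mean below 50% and too few replicates reaching it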;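 also: 0% = median of the neutral control wells and 100% = twice that signal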
# HSF1 inh: HSF1 inhibition; NIH3T3-HGL HSE-luciferase, MG132-induced, luminescence 8 h; stronger effect = lower value; activity change, negative = inhibition, % at 7.5 µM (by protocol); actives 0.77% (n = 300,000); AID 2098;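 active = more than half of replicate wells show activity change below -50%, luminescence cut by over half; inconclusive = some wells, but at most half, below -50%; inactive = no replicate well below -50%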;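 also: luciferase reports HSF-1 transcriptional activity via heat shock element; 0% = median of DMSO wells and -100% = zero luminescence signal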
# Hsp70 act: switches on Hsp70 transcription; HeLa Hsp70 promoter luciferase reporter, luminescence; scaled: vehicle 0, proteasome-inhibitor control 100%; activation, % at 10 µM; actives 0.04% (n = 200,000); AID 1203;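 active = activation above the mean across all tested compounds plus 3 SD, cutoff set per campaign, cut at about 5.5% in these data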;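 also: 100% = MG132 at 30 µM as the positive control and 0% = DMSO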
# Numbers without * were called inactive; i = inactive; ? = inconclusive; · = not tested or not shown.
SMILES,MDM2 E3 inh,Rad51 HR inh,HSV augment,HSF1 activator,HSF1 inh,Hsp70 act
Cn1c(SCC(=O)NC2CC2)nnc1-c1cccs1,·,·,·,-22.8,-11.2,·
CN(CCC#N)C(=O)COC(=O)c1ccc(CNS(=O)(=O)c2ccc(F)c(Cl)c2)cc1,-14.1,-8.2,i,13.6,6.8,0.8
O=C(N/N=C/c1ccccc1F)NC12CC3CC(CC(C3)C1)C2,·,·,·,87.0*,49.4,·
COc1cccc2sc(Nc3nnc(-c4ccccc4Cl)o3)nc12,-3.5,1.7,i,9.3,-0.8,0.5
CC(C)CNC(=O)c1coc(=O)c(Br)c1,-7.7,3.8,i,18.1,10.2,0.7
COC(=O)[C@H](CCSC)NS(=O)(=O)c1ccccc1Br,25.5,-10.2,i,-21.9,-6.3,·
Cc1ccc(OCc2nc(-c3cccs3)no2)c([N+](=O)[O-])c1,-47.9,0.2,i,103.9*,54.6,0.1
CCOc1ccc(S(=O)(=O)NNC(=S)Nc2ccc(Br)cc2)cc1,-8.5,11.6,i,112.6*,86.6,-0.3
O=C(OCC(=O)N1CCCC1)c1ccc(S(=O)(=O)Nc2ccccc2)cc1,-17.4,-7.1,i,-4.0,4.0,-0.1
CCOc1ccc(NCc2nnc(SCC(=O)Nc3cc(C)on3)n2-c2ccccc2OC)cc1,5.9,·,i,-47.2,-36.0,-0.2
Cc1cc(NC(=O)CCN2C(=O)/C(=C/c3ccccc3Cl)SC2=S)no1,-10.5,-9.4,i,54.4*,11.4,-0.3
CCn1cc(C(=O)NCc2ccccc2OC)c(=O)c2cc(S(=O)(=O)N(C)C)ccc21,36.8*,5.8,i,6.8,0.2,-0.5
O=C(NC1CCCCC1)C1CCCN1S(=O)(=O)c1ccc(Cl)cc1 (configuration not stated),·,·,·,-2.6,0.0,·
CCC(=O)Nc1ccc(C(=O)Cn2ncc(Cl)c(Cl)c2=O)cc1,-3.5,·,i,56.8*,41.7,·
O=C(NCCc1ccccc1)C1COc2ccccc2O1 (configuration not stated),·,·,·,2.5,8.5,·
Cc1cccc(C(C)C)c1NS(=O)(=O)c1cn(C)nc1C,·,·,·,-1.7,-2.9,·
O=C(Nc1ccc(-c2nc3ccccc3s2)cc1)C1=COCCO1,-84.3,12.6,i,-62.9,-56.2*,-0.2
O=c1oc(-c2ccccc2)cc(Cl)c1Cl,·,·,·,454.7*,308.8,·
O=C(Nc1ccc(Cl)cc1)C1=Cc2cc(Cl)ccc2OC1,-2.0,1.6,i,-8.6,-14.1,0.3
COc1ccc(NCc2nnc(SCC(=O)Nc3cccc(C)c3)o2)cc1,-9.5,7.5,i,-60.8,-54.2*,0.1
O=C(Nc1ccc2nn(-c3ccccc3)nc2c1)c1ccco1,-2.2,4.4,i,53.7*,15.9,-0.2
O=C(CSc1nc2[nH]ncc2c(=O)[nH]1)Nc1ccccc1F,·,·,·,7.6,5.3,·
Cc1ccc(CN2CCN(Cc3ccc(OC(C)C)cc3)CC2CCO)o1 (configuration not stated),-10.9,5.1,i,-3.2,-0.1,-0.5
CCOc1ncccc1C(=O)OCC(=O)N(CC(C)C)C1CCS(=O)(=O)C1 (configuration not stated),-14.0,4.6,·,-8.4,-7.3,0.1
O=C(COC(=O)c1cccc2c1C(=O)c1ccccc1C2=O)NC1CCCCC1,-13.5,-4.5,i,29.9,21.0,-0.5
SMILES,MDM2 E3 inh,Rad51 HR inh,HSV augment,HSF1 activator,HSF1 inh,Hsp70 act
Cc1nccn1Cc1cccc2ccccc12,-21.5,·,·,-64.0,-53.4*,-0.5
COc1ccc(C2=NOC(C)(c3nnc(Cc4ccccc4)o3)C2)cc1 (configuration not stated),·,9.6,i,11.4,1.2,·
O=C(O)/C=C/c1cnc2ccccc2n1,-8.2,-4.6,i,-13.9,-8.1,-0.1
O=C(CN1C(=O)c2cccc([N+](=O)[O-])c2C1=O)NCc1ccccc1,·,·,·,-8.9,-5.6,·
OCCC1CN(Cc2cccc(-n3cccn3)c2)CCN1Cc1ccccc1 (configuration not stated),-8.2,2.5,i,-67.3,-64.8*,0.5
CC(C)(C)NC(=O)C(c1ccncc1)N(Cc1ccco1)C(=O)c1ccc(-c2ccccc2)[nH]1 (configuration not stated),-6.2,-1.0,i,137.9*,101.9,0.3
Cc1cc(C(=O)COc2ccccc2Cl)c(C)n1-c1ccc2c(c1)OCO2,-16.2,16.5,i,43.9,16.0,-0.2
COc1ccccc1C(=O)OCC(=O)c1cccc([N+](=O)[O-])c1,-5.9,·,i,-82.8,-75.8*,-0.2
O=C(C1CCCN(S(=O)(=O)Cc2ccccc2)C1)N1CCc2ccccc21 (configuration not stated),-8.6,14.4,i,-68.5,-57.8*,-0.3
COc1cc(/C=N/N=C2/SCC(=O)N2c2ccc(O)cc2)ccc1O,15.4,3.3,i,·,·,-0.3
CCOc1ccccc1NC(=O)Cn1c(-c2ccc(Cl)cc2)noc1=O,·,-4.3,i,-73.8,-65.1*,·
CCC(N=c1cc(-c2ccc(OC)cc2)oc2ccc(C)cc12)C(=O)O (configuration not stated),6.9,1.4,i,58.7*,31.7,-0.1
O=c1cc(CN2CCN(Cc3ccc(F)cc3)C(CCO)C2)[nH]c2ccccc12 (configuration not stated),·,·,·,-2.4,5.6,·
COc1ccc(N2CCN(C(=O)c3ccccc3N(C)S(=O)(=O)c3ccc(C)cc3)CC2)cc1,·,·,·,-5.8,2.6,·
COc1ccccc1NC(=O)CCCc1nnc2n(C)c(=O)c3sccc3n12,·,·,·,-14.7,-8.8,·
CC(C)=C1C2CCC1C1C(=O)N(c3ccc(C)c(C)c3)C(=O)C21 (configuration not stated),-10.9,10.4,i,-77.9,-70.6*,-0.5
Cc1ccc2oc(/N=C(\N)NC(=O)C3CC3)nc2c1,-55.6,1.1,i,20.8,2.4,·
CCOc1cc([N+](=O)[O-])cc(/C=C2/NC(=O)N(Cc3ccccc3F)C2=O)c1O,-3.8,-24.0,i,134.6*,99.4,-0.1
COc1cccc(N(CC(=O)N2CCN(C)CC2)S(=O)(=O)c2ccc(C)cc2)c1,-2.5,-9.0,i,-88.1,-85.1*,0.0
O=C(O)c1ccc(N/N=C/C2=C(N3CCOCC3)C(=C\c3ccccc3)/CC2)cc1,-10.4,-98.9,i,-70.8,-60.0*,·
CC(=O)c1ccc(N2CCN(C(=O)CCS(=O)(=O)c3ccc4c(c3)NC(=O)CS4)CC2)cc1,·,·,·,-1.6,-7.1,·
CCOC(=O)c1cnn(-c2ccccc2)c1NC(=O)CN1CCOCC1,1.7,20.8,i,11.6,2.8,·
Cc1cc(C)n(Cc2ccc(NC(=O)c3nn(C)cc3[N+](=O)[O-])cc2)n1,-18.0,-7.7,i,131.4*,69.3,-0.2
CCN1C(=O)N(C)[C@@H](c2ccccc2)C(C(=O)OC)=C1C,9.3,2.0,i,-6.0,-0.8,·
COc1ccc(C2=CC(=O)N(Nc3ccccc3)C2=O)cc1,-9.5,-3.4,i,72.5*,47.4,-0.1
COc1ccccc1C(=O)NCCCNC(=O)c1cnccn1,·,·,·,-12.4,-3.0,·

# Assay outcomes as filed in PubChem BioAssay.
